Source: ChEMBL document CHEMBL5370658, “Development of First-in-Class Dual Sirt2/HDAC6 Inhibitors as Molecular Tools for Dual Inhibition of Tubulin Deacetylation” (J Med Chem, 2023)
The source made the active and inactive calls. The rule behind the calls is not given here.

Key:
[1] = biological target: T1, NAD-dependent protein deacetylase sirtuin-2 (Homo sapiens) (UniProt Q8IXJ6); experiment: Inhibition of recombinant human Sirt2 (56 to 356 residues) expressed in Escherichia coli BL21 Star (DE3) mediated demyristoylation activity using ZMML as substrate at 10 uM incubated for 4 hrs in presence of NAD+ by trypsin based fluorescence analysis relative to control
T1 sequence (whole entry): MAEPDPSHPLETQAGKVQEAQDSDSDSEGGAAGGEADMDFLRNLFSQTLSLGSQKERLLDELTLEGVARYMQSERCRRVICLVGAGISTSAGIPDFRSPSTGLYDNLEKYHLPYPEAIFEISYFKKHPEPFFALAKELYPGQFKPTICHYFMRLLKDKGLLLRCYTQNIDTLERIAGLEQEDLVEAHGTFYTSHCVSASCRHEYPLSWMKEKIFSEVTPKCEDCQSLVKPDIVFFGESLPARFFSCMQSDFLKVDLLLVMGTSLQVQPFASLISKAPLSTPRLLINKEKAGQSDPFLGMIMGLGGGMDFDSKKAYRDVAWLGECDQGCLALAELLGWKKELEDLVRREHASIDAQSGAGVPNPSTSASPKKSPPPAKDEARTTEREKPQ

[2] = Cytotoxicity against human PC-3M-luc cells assessed as inhibition of cell growth at 50 uM incubated for 72 hrs by MTS assay relative to control; assay type: functional
HGC-27 = experiment: Cytotoxicity against human HGC-27 cells assessed as inhibition of cell growth at 50 uM incubated for 72 hrs by MTS assay relative to control; assay type: functional
MCF7 = experiment: Cytotoxicity against human MCF7 cells assessed as inhibition of cell growth at 50 uM incubated for 72 hrs by MTT assay relative to control; assay type: functional
[3] = Cytotoxicity against human W1 Ovarian cancer cells assessed as inhibition of cell growth at 50 uM incubated for 72 hrs by MTT assay relative to control; assay type: functional
PC-3M-luc = settings: Homo sapiens, dose 20.0 µM, time 5.0 hrs
[4] = biological target: T2, NAD-dependent protein deacetylase sirtuin-3, mitochondrial (Homo sapiens, UniProt Q9NTG7); experiment: Inhibition of recombinant human Sirt3 (118 to 395 residues) expressed in Escherichia coli BL21 Star (DE3) using ZMAL as substrate incubated for 4 hrs in presence of NAD+ by trypsin based fluorescence analysis
T2 sequence (Q9NTG7 whole entry): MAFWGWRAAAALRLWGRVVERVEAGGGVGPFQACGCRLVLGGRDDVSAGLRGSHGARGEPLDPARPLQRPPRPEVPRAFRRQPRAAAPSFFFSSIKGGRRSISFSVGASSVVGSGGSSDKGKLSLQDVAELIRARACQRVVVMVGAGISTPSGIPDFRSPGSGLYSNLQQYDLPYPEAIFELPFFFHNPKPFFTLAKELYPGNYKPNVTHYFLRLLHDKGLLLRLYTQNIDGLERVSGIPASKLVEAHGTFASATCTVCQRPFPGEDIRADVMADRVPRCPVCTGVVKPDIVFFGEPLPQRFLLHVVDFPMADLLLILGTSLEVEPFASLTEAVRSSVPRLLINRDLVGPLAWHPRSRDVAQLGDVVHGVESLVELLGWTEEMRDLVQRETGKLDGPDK
In short: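 Human Sirt1 (134–747) or Sirt3 (118–395) expressed in E. coli, purified by Strep-Tactin and size exclusion. Assay with ZMAL (10.5 µM final) in Tris buffer pH 8.0, 5% DMSO, at 37 °C. Started with NAD+ (500 µM final). Conversion set to 15–30%.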

Compound	inhibition [1]	inhibition at 50 µM [2]	inhibition at 50 µM (HGC-27)	inhibition at 50 µM (MCF7)	inhibition at 50 µM [3]	inhibition (PC-3M-luc)	IC50 [4]
O=C(CCCCCCC(=O)Nc1ccccc1)NO	18%	–	–	–	–	–	–
Cc1cc(C)nc(SCC(=O)Nc2ncc(Cc3cccc(OCc4cn(Cc5ccccc5)nn4)c3)s2)n1	–	< 20%	–	–	–	–	–
Cc1cc(C)nc(SCC(=O)Nc2ncc(Cc3cccc(OCc4cn(CCOCCOCCOCCOCCC(=O)Nc5ccc(C(=O)NCc6ccc(C(=O)NO)cc6)cc5)nn4)c3)s2)n1	–	< 20%	< 20%	< 20%	< 20%	Active	–
Cc1cc(C)nc(SCC(=O)Nc2ncc(Cc3cccc(OCc4cn(CCOCCOCCOCCOCCC(=O)Nc5ccc(C(=O)NCCCCCCC(=O)NO)cc5)nn4)c3)s2)n1	–	< 20%	–	< 20%	< 20%	Active	–
Cc1cc(C)nc(SCC(=O)Nc2ncc(Cc3cccc(OCc4cn(CCOCCOCCOCCOCCOCCOCCOCCOCCOCCOCCC(=O)Nc5ccc(C(=O)NCc6ccc(C(=O)NO)cc6)cc5)nn4)c3)s2)n1	–	< 20%	< 20%	< 20%	< 20%	Active	–
COCCn1cc(COc2cccc(Cc3cnc(NC(=O)CSc4nc(C)cc(C)n4)s3)c2)nn1	–	–	–	–	–	–	> 100 µM
